Here are results for 9 compounds from ChEMBL document CHEMBL1152641, “Effect of potential amine prodrugs of selective neuronal nitric oxide synthase inhibitors on blood-brain barrier penetration” (Bioorg Med Chem, 2009).

The nature of series [1]: Ratio of drug level from brain to blood in mouse at 10 umol/kg, ip. It counts as ADME, tissue-based.
Series [2] concerns Mus musculus. Put plainly: Toxicity in mouse at 3.7 mg/kg, ip. It counts as organism-based. Also on record: dose 3.7 mg/kg, route intraperitoneal. Conditions: in vivo.
Series [3] relates to Brain. Put plainly: Drug level in mouse brain at […], ip. Conditions: in vivo, read-out: Drug uptake. It counts as ADME, organism-based. The method, boiled down: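 Mice were dosed i.p. with compound diluted in PBS to 1 mM, at 100 μL per 10 g, and sampled 10 min later. Brains were PBS-perfused through the left ventricle, removed, flash-frozen, homogenized in 2% formic acid water/acetonitrile (2:1) with internal standard, then cleaned by cation-exchange SPE. Quantified by positive-ESI LC-MS/MS against triplicate standard curves; μg/g converted to μM assuming density 1 g/mL; SEM.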

Series [4] relates to Mus musculus. Description: Plasma concentration in mouse at 10 umol/kg, ip. It counts as ADME, organism-based. Particulars: in vivo. The method, boiled down: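 Mice were given an i.p. injection of a 1 mM PBS solution (100 μL per 10 g) and sampled at 10 min. Heparinized blood was centrifuged and the plasma flash-frozen at −20 °C. Plasma plus internal standard was diluted in 2% acetic acid, cleaned by mixed-mode cation-exchange SPE, and quantified by positive-ESI LC-MS/MS (MRM) against triplicate standard curves; values as SEM.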

The nature of series [5]: Metabolic stability in rat liver microsomes assessed compound remaining after 40 mins by HPLC in presence of NADPH. In kind it is ADME, Microsome. Conditions: read-out: Stability. The method, boiled down:
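Compound (10 μL of 300 μM stock) in PBS with NADPH regeneration solutions A/B was equilibrated at 37 °C. Rat liver microsomes were added and samples incubated for 0, 10, 20 or 40 min. Reactions were quenched with acetonitrile, chilled to 0 °C, centrifuged, dried and reconstituted in 2% formic acid. HPLC peak areas were normalized to t = 0; minaprine served as activity control.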
Background: Microsomes from liver hold many membrane-bound enzymes, among them those of drug oxidation.

Series [6] deals with Plasma. Put plainly: Metabolic stability in mouse plasma assessed as half life in presence of NADPH. In kind it is ADME, cell-free. The method, boiled down: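 Fresh heparinized mouse plasma was supplemented with NADPH regenerating system (solutions A and B), and compound was added from a 200 μM stock. Incubation was at 37 °C, with samples taken at 0, 10, 20 and 40 min. Samples were quenched with acetonitrile plus internal standard, centrifuged, dried and run on HPLC. Compound/internal-standard ratio was normalized to the t = 0 ratio.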

Series [7] concerns Brain. Put plainly: Metabolic stability in mouse brain homogenate assessed degradation by HPLC in presence of NADPH. It counts as ADME, tissue-based. The method, boiled down:
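Three fresh mouse brains were each homogenized in PBS (pH 7.4) with NADPH regeneration buffers A and B, then pooled. Compound was added from a 200 μM stock and incubated at 37 °C for 0, 10, 20 and 40 min. Samples were heat-stopped at 95 °C for 1 min. HPLC UV read-out was at 310 or 260 nm depending on the compound. Peak-area ratio to internal standard was normalized to t = 0.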

The test system of a further series is Liver microsomes. Put plainly: Metabolic stability in rat liver microsomes assessed degradation by HPLC in presence of NADPH. It counts as ADME, Microsome. The method, boiled down:
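Rat liver microsomes were added to PBS containing NADPH regeneration buffers A and B and compound (from a 300 μM stock), pre-equilibrated at 37 °C. Incubation was at 37 °C for 0, 10, 20 and 40 min. Samples were quenched with acetonitrile, chilled, centrifuged, dried and reconstituted in 2% formic acid for HPLC. Peak area was normalized to t = 0. Minaprine was run in parallel as a P450 activity control.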

The subject of series [8] is Plasma. Put plainly: Metabolic stability in mouse plasma after 40 mins by HPLC in presence of NADPH.

As a reminder, the Kp is the ratio of the level in a tissue or fluid to that in plasma or blood.

On to `Cc1cc(N)nc(C[C@@H]2CNC[C@@H]2OCCNCCc2cccc(F)c2)c1` (racemic), for which, in series [1], the Kp came to 0.046. The Activity result with Mus musculus [2] is on record as “Non-toxic”. For the same compound, the concentration in the series with Brain [3] is 73 nM; with Mus musculus [4] it was 1600 nM.

For the compound `CC(=O)N(CCO[C@H]1CNC[C@H]1Cc1cc(C)cc(N)n1)CCc1cccc(F)c1` (racemic), in series [1], the Kp turned out to be 0.008. Moreover, in series [5], the remaining at 40 min is more than 80%. The figures for the concentration in the series with Brain [3] and in the series on Mus musculus [4] were 39 nM and 4600 nM, respectively.

As for `Cc1cc(N)nc(C[C@@H]2CNC[C@@H]2OCCN(CCc2cccc(F)c2)C(=O)OCc2ccccc2)c1` (racemic), the Kp in [1] was found to be 0.018. The remaining at 40 min in series [5] is more than 60%. Besides, the concentration in the series on Brain [3] is 9 nM; in the series on Mus musculus [4], 490 nM.

With `CC(OC(=O)N[C@@H](CCCNC(=N)N[N+](=O)[O-])CNc1ccccc1)OC(=O)C(C)(C)C` (single isomer, unassigned; diastereomer 1), the t1/2 in the series on Plasma [6] amounted to 10 min.

Take `CC(OC(=O)N[C@@H](CCCNC(=N)N[N+](=O)[O-])CNc1ccccc1)OC(=O)C(C)(C)C` (single isomer, unassigned; diastereomer 2): the Stability entry in the series on Brain [7] and in the series with Liver microsomes was “Unstable” in each case. In the series on Plasma [6], the t1/2 came out at 30 min.

For `Cc1cc(N)nc(C[C@@H]2CNC[C@@H]2NCCNCCc2cccc(F)c2)c1`, the Kp in series [1] amounted to 0.024. Besides, the results for the concentration with Brain [3] and in the series on Mus musculus [4] were 39 nM and 1600 nM, respectively.

`CC(OC(=O)N[C@@H](CCCNC(=N)N[N+](=O)[O-])CNc1ccccc1)OC(=O)C(C)(C)C` (stereo partly specified): the Stability entry in the series with Plasma [8] was “Unstable”.

Regarding `Cc1cc(N)nc(C[C@@H]2CNC[C@@H]2OCCN=[N+]=[N-])c1` (racemic), the Stability result in the series with Brain [7] and in the series on Plasma [8] was “Stable” throughout.

Turning to `COC(=O)N(CCO[C@H]1CNC[C@H]1Cc1cc(C)cc(N)n1)CCc1cccc(F)c1` (racemic), the Kp in series [1] worked out at 0.015. The remaining at 40 min in [5] is more than 80%. Moreover, the results for the concentration with Brain [3] and in the series with Mus musculus [4] were 18 nM and 1210 nM, respectively.
